CYP2C19 activ = activators of human cytochrome P450 2C19 | P33261 | recombinant CYP2C19, luciferin-H EGE luminescence; stronger effect = higher value; 0 = fully inhibited enzyme, 1 = untreated enzyme | activation factor at 5 µM | 96,000 tested, under 10 active | AID 1025;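 active means activation factor of at least 2 at 5 µM in the primary screen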
CYP2C9 activ = CYP2C9 (human) activation; recombinant CYP2C9, luciferin-H conversion, luminescence; stronger effect = higher value; factor 1 = untreated enzyme, 0 = blocked; 96,000 tested, 1.4% active; P11712; activation factor at 5 µM;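 active means activation factor of 2 or more for CYP2C9 at a 5 µM dose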
Target sequence (P11712 whole entry, looked up): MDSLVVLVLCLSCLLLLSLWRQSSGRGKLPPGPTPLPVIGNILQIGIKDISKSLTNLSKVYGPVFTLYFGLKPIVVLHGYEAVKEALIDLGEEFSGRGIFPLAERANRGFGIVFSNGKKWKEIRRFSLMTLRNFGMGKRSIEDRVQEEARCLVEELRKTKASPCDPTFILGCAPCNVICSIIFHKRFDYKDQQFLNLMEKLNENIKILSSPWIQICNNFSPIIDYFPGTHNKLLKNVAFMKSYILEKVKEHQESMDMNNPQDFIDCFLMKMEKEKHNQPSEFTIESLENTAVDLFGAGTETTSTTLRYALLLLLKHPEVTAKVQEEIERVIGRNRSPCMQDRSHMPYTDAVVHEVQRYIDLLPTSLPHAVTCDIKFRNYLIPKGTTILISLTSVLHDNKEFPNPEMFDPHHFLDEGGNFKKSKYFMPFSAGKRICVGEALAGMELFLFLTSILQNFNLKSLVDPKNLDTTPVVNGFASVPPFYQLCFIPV
CYP2C19 inh = human CYP2C19 inhibition. CYP2C19 Supersomes, luciferin-H EGE luminescence, 30 min. inhibition, % at 5 µM. 96,000 tested, 21% active. AID 778;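 active means CYP2C19 inhibition above a set limit at 5 µM in the primary screen, cut at about 50% in these data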
HIV Rev-RRE inh = HIV Rev-RRE protein-RNA interaction inhibition; P05866; Rev peptide-RRE RNA binding, FRET; inhibition, % at 8 µM; 97,000 tested, 0.79% active; AID 704;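 active means inhibition above the screen-wide mean plus 3 SD, cut at about 35% in these data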
Target sequence (P05866 whole entry, looked up): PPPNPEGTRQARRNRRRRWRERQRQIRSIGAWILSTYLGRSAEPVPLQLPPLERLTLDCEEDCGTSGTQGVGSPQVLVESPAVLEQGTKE
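Assay system: labelled RRE RNA duplex and labelled Rev peptide / Medium: HEPES pH 7.5 salt buffer with EDTA / Reagent: labelled Rev peptide / Schedule: 5 + 15 min at 25 °C / Signal: FRET, excitation 480 nm, emission 540 nm donor and 671 nm acceptor / Benchmarks: DMSO and neomycin B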
Cav3 T inh = blocks human Cav3.2 T-type calcium channel | Cav3.2-expressing cells, Fluo-4 calcium fluorescence FDSS; stronger effect = lower value | 100,000 tested, 4% active | B-score at 10 µM | AID 449739 | O95180;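 active means single-dose well whose peak fluorescence ratio is a statistical outlier from its plate by either plate-standardised score or position-corrected B-score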
CYP2C9 inh = inhibitors of human CYP2C9; P11712; inhibition, % at 5 µM; 96,000 tested, 20% active; CYP2C9 Supersomes, luciferin-H conversion, luminescence;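 active means blocking of liver enzyme CYP2C9 beyond about 50% at 5 µM, limit read from the data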
Hits are given with their value; - = inactive; . = not tested or not shown; [ ] = remark or other dose. This is a sample that favours compounds with a hit; in the whole collection about 27% have one here.

SMILES	CYP2C19 activ	CYP2C9 activ	CYP2C19 inh	HIV Rev-RRE inh	Cav3 T inh	CYP2C9 inh
CCOc1ccccc1N(CC(=O)NC1CCCC1)C(=O)CCCC(=O)Nc1ccccn1	-	-	-	-	-	-
C=CCN1C(=O)C(Cc2ccc(OCC)cc2)S/C1=N\N=C\c1cccs1 (stereo not given)	-	-	-	-	-	54
COc1ccc2c(c1)C(C)CC(C)(C)N2C(=O)CSc1nc2ccccc2s1 (stereo not given)	-	-	71.3	-	-7.64	53.5
Cc1ccc(CNC(=O)c2ccc(Cn3nc(C)c(Cl)c3C)o2)cc1	-	-	78	-	-4.7	-
Cc1ccc(CNC(=O)C2CCN(S(=O)(=O)c3cnc[nH]3)CC2)cc1	-	-	-	-	-	89.7
CCOc1ccc2[nH]c(=O)c(CN(Cc3ccccc3OC)C(=O)c3ccccc3)cc2c1	-	-	-	-	-	-
CCOC(=O)C1=C(N)Oc2cc(C)[nH]c(=O)c2C1c1ccncc1 (stereo not given)	-	-	75	-	-	74
CCn1nnc(-c2ccccc2NC(=O)c2cccc(-n3cnnn3)c2)n1	-	-	-	-	-	-
CCOC(=O)C1CCN(C(=O)CC(NS(=O)(=O)c2ccc(OC)cc2)C(C)C)CC1 (stereo not given)	-	-	-	-	-	-
Clc1ccc(OCc2nn3c(C4CCCCC4)nnc3s2)cc1	-	-	-	-	-	90.1
O=C(CSc1ncnc2c1oc1ccccc12)Nc1ccccc1F	-	-	-	-	-	-
Cc1c(=O)n(OCc2c(F)cccc2F)c2ccccc2[n+]1[O-]	.	.	.	-	.	.
COc1ccc(CNC(=O)COC(=O)c2c(-c3c(F)cccc3Cl)noc2C)cc1OC	-	-	97	-	-	56
Cc1nnc(NC(=O)CSc2nnc(Cc3cccn3C)n2CCc2ccccc2)s1	-	-	-	-	-	-
CCOC(=O)c1cnn(-c2nc(SC)nc3sc4c(c23)CCCC4)c1N	-	-	-	-	-	63
CC1CN(C(=O)COC(=O)c2cccs2)CC(C)O1 (stereo not given)	-	-	-	.	.	-
CCN(Cc1ccccc1)S(=O)(=O)c1ccc2oc(C(=O)O)c(C)c2c1	-	-	-	.	-	98
CC(=O)Oc1cc2oc(=O)c3c(c2cc1Cl)CCC3	-	-	-	-	-	-
C=C(C)COc1ccc(-c2[nH]ncc2Oc2ccccc2OCC)c(O)c1	-	-	96	-	-	100
CCOC(=O)N1CC=C2C(C#N)=C(N)C(C#N)(C#N)[C@H](c3ccsc3)[C@H]2C1	-	-	-	-	-	-
CCc1nnc(NC(=O)CSc2nnc(-c3ccccc3NC(=O)c3ccccc3)o2)s1	-	-	-	-	-	50.7
CC(=O)C1=NN(c2ccccc2)C2(S1)S/C(=C\c1ccccc1)C(=O)N2c1ccccc1 (stereo not given)	-	-	-	-	-	58
CCOC(=O)CSc1cc(CSc2ccccc2)nc(-c2ccccc2)n1	-	-	57	-	-	-
Cc1ccc2nc(N3CCN(Cc4nnnn4Cc4ccccc4)CC3)c(C#N)cc2c1	-	-	78.5	-	-	88.9
Cc1ccc(C)c(NC(=O)CN2C(=O)CNC2=O)c1	-	-	-	-	-	-
SMILES	CYP2C19 activ	CYP2C9 activ	CYP2C19 inh	HIV Rev-RRE inh	Cav3 T inh	CYP2C9 inh
Cc1ccc(CNC(=O)c2ccc(C#CC(C)(C)O)s2)cc1	-	-	-	-	-	-
COC(=O)c1ccc(CSc2nc3ccccc3s2)o1	-	-	95	-	-	-
CCOC(=O)C1CCN(S(=O)(=O)c2c(C)n[nH]c2C)CC1	-	-	87.8	-	-	89.5
O=C(CSc1c2c(nc3cc(Cl)ccc13)CCCC2)NCc1ccco1	-	-	98	-	-	88
COc1ccc2nc(NC(=O)Cc3cccs3)sc2c1	-	-	-	-	-	-
Cc1cccc(CSC2=NCCN2C(=O)C2CC2)c1	-	-	80	-	-	-
CC1(c2cccs2)CC(c2cccs2)=C(C#N)C(=O)N1 (stereo not given)	-	-	79	-	-	-
CCCCCCCCN1[C@@H](CC(=O)OCC)c2cc(C(F)(F)F)ccc2S1(=O)=O	.	.	.	.	-4.2	.
CCCCOc1ccc(C2(C)CC(=O)NC2=O)cc1 (stereo not given)	-	-	51	.	-	-
CCC1(C(=O)c2ccccc2)C2c3cc(Br)ccc3OC(=O)C21C(=O)N1CCOCC1 (stereo not given)	-	-	-	-	-4.3	-
Oc1ccc(Cl)cc1-c1cc(-c2ccco2)[nH]n1	-	-	-	-	-	-
N#C/C(=C\c1ccc(N2CCOCC2)o1)c1nc2ccccc2[nH]1	-	-	-	136[fluorescence artefact?]	-5.8	-
COc1ccc(-c2cnc3nc[nH]c(=O)c3n2)cc1	.	.	.	-	-	.
O=C1OCCC1Sc1nnc(-c2ccc(O)cc2)o1 (stereo not given)	-	-	-	-	-	-
CCn1ccc(C(=O)Nc2ccc(Cl)cn2)n1	-	-	67	-	-	-
COc1ccc(N(CC(=O)Nc2ccc3c(c2)OCO3)S(=O)(=O)c2c(C)nn(C)c2C)cc1	-	-	-	-	-	78.8
Cc1cc(NC(=O)CN2C(=O)NC(C)(c3ccccc3)C2=O)no1 (stereo not given)	-	-	-	-	-	-
CCc1ccc(N/C(SCc2ccccc2C)=C(/C#N)C(=O)NCc2ccco2)cc1	-	-	57.1	-	-5.42	63.6
CCOC(=O)c1nnc(-c2ccccc2)nc1Sc1c(Cl)cccc1Cl	-	-	-	-	-	57.8
CCC1(C)Cc2c(sc3c2c2ncnn2c2nnc(SCC(=O)NCc4ccco4)n32)CO1 (stereo not given)	-	-	-	.	3.7	-
CCOc1cc(C(=S)N2CCCC2)ccc1OCC(=O)Nc1c(C)cc(C)cc1C	.	.	.	-	-	.
CCc1nnc(SCC(=O)N2CCCc3ccccc32)nc1CC	-	-	78	-	-	56
COc1ccccc1C(=O)Nc1ccccc1N1CCN(S(C)(=O)=O)CC1	-	-	68.8	-	-	74.3
O=C(CSc1nc(-c2ccco2)cc(C(F)(F)F)n1)NCC1CCCO1 (stereo not given)	-	-	71.1	-	-	-
CCC(=O)c1cc(-c2nc3ccccc3n2C)n(C)c1	-	-	56	-	-	65
SMILES	CYP2C19 activ	CYP2C9 activ	CYP2C19 inh	HIV Rev-RRE inh	Cav3 T inh	CYP2C9 inh
CCn1c(SCC(=O)Nc2ccc(OCc3ccccc3)cc2)nnc1-c1ccco1	-	-	-	.	-	-
O=[N+]([O-])c1cnccc1Nc1cccc(F)c1	.	.	.	-	-	.
CN1CCC(N(C)CC(=O)Nc2cccc(Oc3ccccc3)c2)CC1	-	-	-	-	-	-
O=C(c1ccc(CS(=O)(=O)c2ccc(Br)cc2)o1)N1CCN(c2ncccn2)CC1	-	-	56	-	-	81
O=C1CCCN1CCC1CCN(C2CC(=O)N(c3ccc(Cl)cc3)C2=O)CC1 (stereo not given)	-	-	-	-	-	-
CCCCOC(=O)c1ccc(NC(=O)CSc2nncn2C)cc1	-	-	-	-	-	-
CCOC(=O)CSC1=C(C#N)C(c2ccco2)C(C(=O)Nc2cccc(C(F)(F)F)c2)=C(C)N1 (stereo not given)	-	-	78	-	-	82
